In ChEMBL document CHEMBL1149770, “Synthesis and antimicrobial studies of novel dichlorofluorophenyl containing aminotriazolothiadiazines” (2008):
In brackets after ≈: the same amount, converted by molar mass.

Key:
Pseudomonas aeruginosa [1] = test: Antibacterial activity against Pseudomonas aeruginosa ATCC 27853 after 24 hrs by broth dilution technique; type: functional; settings: ATCC 27853, 24 h
Method in brief: (§1)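 MIC by broth dilution in nutrient broth with logarithmic serial twofold dilutions of compound. Inoculum approx. 5×10^5 c.f.u actively dividing bacteria. Incubated 24 h at 37 °C, growth monitored visually and spectrophotometrically. MIC taken as the lowest concentration (highest dilution) arresting growth. Ciprofloxacin reference.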

[2] = tested on: Trichophyton mentagrophytes; test: Antifungal activity against Trichophyton mentagrophytes assessed as inhibition zone diameter […] by agar dilution method; type: functional
Method in brief: (§2)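 Compounds in DMSO placed in punched wells on Sabouraud agar (peptone, glucose, agar, pH 5.7) lawned with saline spore suspension. Plates pre-dried 1 h at 37 °C. Controls in triplicate, incubation at 37 °C for 3-4 days, then inhibition zone diameter read in mm. Amphotericin B reference.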

Aspergillus fumigatus [3] = test: Antifungal activity against Aspergillus fumigatus after 48 hrs […]; type: functional
Candida albicans [4] = test: Antifungal activity against Candida albicans after 48 hrs […]; type: functional
Streptococcus pyogenes [5] = test: Antibacterial activity against Streptococcus pyogenes assessed as inhibition zone diameter after 24 hrs by disc diffusion method
Staphylococcus aureus [6] = test: Antibacterial activity against Staphylococcus aureus ATCC 25923 assessed as inhibition zone diameter after 24 hrs […]; type: functional
Method in brief: (§3)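 Disc diffusion on nutrient agar. Inoculum 1-2 × 10^7 c.f.u/ml (0.5 McFarland) spread over the plate surface. Sterile 6.25 mm filter-paper discs soaked in a known concentration of compound. Solvent and growth controls included. Plates incubated inverted 24 h at 37 °C, then inhibition zone diameter measured in mm. Ciprofloxacin reference.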

Candida albicans [7] = test: Antifungal activity against Candida albicans assessed as inhibition zone diameter […] by agar dilution method; type: functional; method in brief: as §2
Escherichia coli = test: Antibacterial activity against Escherichia coli ATCC 25922 after 24 hrs by broth dilution technique; type: functional; settings: ATCC 25922, 24 h; method in brief: as §1
Talaromyces marneffei [8] = test: Antifungal activity against Penicillium marneffei after 48 hrs […]; type: functional
Talaromyces marneffei [9] = test: Antifungal activity against Penicillium marneffei assessed as inhibition zone diameter […] by agar dilution method; type: functional; method in brief: as §2
Streptococcus pyogenes [10] = test: Antibacterial activity against Streptococcus pyogenes after 24 hrs by broth dilution technique; type: functional; method in brief: as §1
Klebsiella pneumoniae [11] = test: Antibacterial activity against Klebsiella pneumoniae after 24 hrs by broth dilution technique; type: functional; method in brief: as §1
Aspergillus fumigatus [12] = test: Antifungal activity against Aspergillus fumigatus assessed as inhibition zone diameter […] by agar dilution method; type: functional; method in brief: as §2
Staphylococcus aureus [13] = test: Antibacterial activity against Staphylococcus aureus ATCC 25923 after 24 hrs by broth dilution technique; type: functional; settings: ATCC 25923, 24 h; method in brief: as §1
Pseudomonas aeruginosa [14] = test: Antibacterial activity against Pseudomonas aeruginosa ATCC 27853 assessed as inhibition zone diameter after 24 hrs […]; type: functional; method in brief: as §3
Klebsiella pneumoniae [15] = test: Antibacterial activity against Klebsiella pneumoniae assessed as inhibition zone diameter after 24 hrs […]; type: functional; method in brief: as §3
Aspergillus flavus [16] = test: Antifungal activity against Aspergillus flavus assessed as inhibition zone diameter […] by agar dilution method; type: functional; method in brief: as §2
[17] = tested on: Trichophyton mentagrophytes; test: Antifungal activity against Trichophyton mentagrophytes after 48 hrs […]; type: functional
Aspergillus flavus [18] = test: Antifungal activity against Aspergillus flavus after 48 hrs […]; type: functional

Row | SMILES | MIC (Pseudomonas aeruginosa [1]) | inhibition zone (IZ) [2] | MIC (Aspergillus fumigatus [3]) | MIC (Candida albicans [4]) | inhibition zone (IZ) (Streptococcus pyogenes [5]) | inhibition zone (IZ) (Staphylococcus aureus [6]) | inhibition zone (IZ) (Candida albicans [7]) | MIC (Escherichia coli) | MIC (Talaromyces marneffei [8]) | inhibition zone (IZ) (Talaromyces marneffei [9]) | MIC (Streptococcus pyogenes [10]) | MIC (Klebsiella pneumoniae [11]) | inhibition zone (IZ) (Aspergillus fumigatus [12]) | MIC (Staphylococcus aureus [13]) | inhibition zone (IZ) (Pseudomonas aeruginosa [14]) | inhibition zone (IZ) (Klebsiella pneumoniae [15]) | inhibition zone (IZ) (Aspergillus flavus [16]) | MIC [17] | MIC (Aspergillus flavus [18])
1 | Nn1c(SCC(=O)Nc2c(Cl)cccc2Cl)nnc1-c1cc(F)c(Cl)cc1Cl | 12.5 µg/mL (≈ 26 µM) | 10 mm | 12.5 µg/mL (≈ 26 µM) | 12.5 µg/mL (≈ 26 µM) | 19 mm | 18 mm | 12 mm | 12.5 µg/mL (≈ 26 µM) | 12.5 µg/mL (≈ 26 µM) | 13 mm | 6.25 µg/mL (≈ 13 µM) | 6.25 µg/mL (≈ 13 µM) | 15 mm | 6.25 µg/mL (≈ 13 µM) | 23 mm | 21 mm | 17 mm | 25 µg/mL (≈ 52 µM) | 6.25 µg/mL (≈ 13 µM)
2 | Cc1cccc(C)c1NC1=Nn2c(nnc2-c2cc(F)c(Cl)cc2Cl)SC1 | 6.25 µg/mL (≈ 14.8 µM) | 19 mm | 25 µg/mL (≈ 59.2 µM) | 12.5 µg/mL (≈ 29.6 µM) | 21 mm | 23 mm | 15 mm | 12.5 µg/mL (≈ 29.6 µM) | 12.5 µg/mL (≈ 29.6 µM) | 12 mm | 6.25 µg/mL (≈ 14.8 µM) | 12.5 µg/mL (≈ 29.6 µM) | 10 mm | 6.25 µg/mL (≈ 14.8 µM) | 15 mm | 12 mm | 24 mm | 6.25 µg/mL (≈ 14.8 µM) | 6.25 µg/mL (≈ 14.8 µM)
3 | Nn1c(SCC(=O)Nc2ccc(Cl)cc2)nnc1-c1cc(F)c(Cl)cc1Cl | 12.5 µg/mL (≈ 28 µM) | 8 mm | 12.5 µg/mL (≈ 28 µM) | 12.5 µg/mL (≈ 28 µM) | 10 mm | 17 mm | 12 mm | 12.5 µg/mL (≈ 28 µM) | 12.5 µg/mL (≈ 28 µM) | 17 mm | 25 µg/mL (≈ 56 µM) | 12.5 µg/mL (≈ 28 µM) | 15 mm | 12.5 µg/mL (≈ 28 µM) | 18 mm | 12 mm | 10 mm | 25 µg/mL (≈ 56 µM) | 25 µg/mL (≈ 56 µM)
4 | Nn1c(SCC(=O)Nc2cc(Cl)c(Cl)cc2Cl)nnc1-c1cc(F)c(Cl)cc1Cl | 6.25 µg/mL (≈ 12.1 µM) | 19 mm | 6.25 µg/mL (≈ 12.1 µM) | 6.25 µg/mL (≈ 12.1 µM) | 25 mm | 22 mm | 20 mm | 6.25 µg/mL (≈ 12.1 µM) | 6.25 µg/mL (≈ 12.1 µM) | 23 mm | 6.25 µg/mL (≈ 12.1 µM) | 6.25 µg/mL (≈ 12.1 µM) | 21 mm | 6.25 µg/mL (≈ 12.1 µM) | 30 mm | 21 mm | 25 mm | 6.25 µg/mL (≈ 12.1 µM) | 6.25 µg/mL (≈ 12.1 µM)
5 | Cc1ccc(NC(=O)CSc2nnc(-c3cc(F)c(Cl)cc3Cl)n2N)cc1 | 6.25 µg/mL (≈ 14.7 µM) | 18 mm | 6.25 µg/mL (≈ 14.7 µM) | 6.25 µg/mL (≈ 14.7 µM) | 22 mm | 25 mm | 18 mm | 6.25 µg/mL (≈ 14.7 µM) | 6.25 µg/mL (≈ 14.7 µM) | 23 mm | 6.25 µg/mL (≈ 14.7 µM) | 6.25 µg/mL (≈ 14.7 µM) | 20 mm | 6.25 µg/mL (≈ 14.7 µM) | 31 mm | 20 mm | 22 mm | 6.25 µg/mL (≈ 14.7 µM) | 6.25 µg/mL (≈ 14.7 µM)
6 | Cc1ccc(NC2=Nn3c(nnc3-c3cc(F)c(Cl)cc3Cl)SC2)cc1 | 6.25 µg/mL (≈ 15.3 µM) | 17 mm | 6.25 µg/mL (≈ 15.3 µM) | 6.25 µg/mL (≈ 15.3 µM) | 23 mm | 21 mm | 18 mm | 6.25 µg/mL (≈ 15.3 µM) | 6.25 µg/mL (≈ 15.3 µM) | 23 mm | 6.25 µg/mL (≈ 15.3 µM) | 6.25 µg/mL (≈ 15.3 µM) | 20 mm | 6.25 µg/mL (≈ 15.3 µM) | 29 mm | 21 mm | 19 mm | 6.25 µg/mL (≈ 15.3 µM) | 6.25 µg/mL (≈ 15.3 µM)
